Columns and labels:
[1] = tested on: Staphylococcus aureus; assay: minimum inhibitory concentration (MIC) against Staphylococcus aureus NCTC 6571.; assay type: functional
How it was run: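 Agar dilution MIC in blood agar base with 5% chocolated horse blood. Inoculum was an overnight nutrient broth culture, about 10^6 CFU per spot. Plates were incubated 18-24 h at 37 °C. MIC taken as the lowest concentration fully inhibiting growth.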

[2] = molecular target: T1, Isoleucine--tRNA ligase (Staphylococcus aureus, UniProt P41972); assay: Inhibition concentration against isoleucyl tRNA synthetase from Staphylococcus aureus NCTC 6571
T1 sequence (P41972 whole entry): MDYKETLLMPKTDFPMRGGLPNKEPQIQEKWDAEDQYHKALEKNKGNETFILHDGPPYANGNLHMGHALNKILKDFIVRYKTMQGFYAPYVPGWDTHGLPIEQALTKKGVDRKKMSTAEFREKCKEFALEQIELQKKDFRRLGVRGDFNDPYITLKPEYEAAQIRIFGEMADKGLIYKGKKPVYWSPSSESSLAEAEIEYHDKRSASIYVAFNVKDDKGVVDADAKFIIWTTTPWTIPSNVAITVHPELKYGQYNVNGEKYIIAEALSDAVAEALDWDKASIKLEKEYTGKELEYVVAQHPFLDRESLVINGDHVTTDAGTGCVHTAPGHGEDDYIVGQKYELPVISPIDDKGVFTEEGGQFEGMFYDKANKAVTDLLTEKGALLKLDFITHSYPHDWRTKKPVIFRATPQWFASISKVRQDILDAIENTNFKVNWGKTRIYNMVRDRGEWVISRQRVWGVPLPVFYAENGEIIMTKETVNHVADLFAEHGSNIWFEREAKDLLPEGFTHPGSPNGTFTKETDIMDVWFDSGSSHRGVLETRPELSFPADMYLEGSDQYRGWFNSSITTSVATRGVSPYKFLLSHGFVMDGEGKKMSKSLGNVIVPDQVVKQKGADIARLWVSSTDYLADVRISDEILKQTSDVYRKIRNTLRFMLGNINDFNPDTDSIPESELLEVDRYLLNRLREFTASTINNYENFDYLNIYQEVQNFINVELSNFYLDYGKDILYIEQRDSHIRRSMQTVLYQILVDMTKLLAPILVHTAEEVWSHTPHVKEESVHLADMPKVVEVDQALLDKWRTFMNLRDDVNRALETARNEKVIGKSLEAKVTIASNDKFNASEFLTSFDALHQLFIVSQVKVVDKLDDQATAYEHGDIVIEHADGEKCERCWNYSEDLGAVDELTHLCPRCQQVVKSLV
How it was run: (§1)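 IRS extracted from S. aureus grown to late stationary phase in shake flasks (Nutrient Broth No. 2). Cells were sonicated with lysostaphin, DNase-treated, dialysed against 20 mM Tris-HCl pH 8 with 5 mM MgCl2 and 2 mM DTT, then ultracentrifuged. Compound was preincubated with enzyme 5 min. Charging of E. coli tRNA with 4.8 µM [U-14C]-isoleucine and 5 mg/mL ATP was run 10 min at 37 °C. IC50 taken as 50% inhibition of 14C-Ile incorporation.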

[3] = molecular target: T1, Isoleucine--tRNA ligase; assay: (§2) Inhibition concentration against Isoleucyl-tRNA synthetase from Staphylococcus aureus NCTC 6571; how it was run: as §1
[4] = molecular target: T2, Isoleucine--tRNA ligase (Staphylococcus aureus) (UniProt P41972); assay: as §2; settings: concentration not given here; how it was run: as §1
T2 sequence (whole entry): T1 sequence (P41972 whole entry)

SMILES: C[C@H]([C@@H]1O[C@H]1C[C@H]1CO[C@@H](Cc2csc(-c3ccccc3)n2)[C@H](O)[C@@H]1O)[C@H](C)O
- MIC [1]: >64 ug m1 l-1
- IC50 [2]: 14.3 nM

SMILES: C[C@H]([C@@H]1O[C@H]1C[C@H]1CO[C@@H](Cc2nnc(-c3ccccc3)o2)[C@H](O)[C@@H]1O)[C@H](C)O
- MIC [1]: 8 ug m1 l-1
- IC50 [3]: 5.19 nM

SMILES: C[C@H]([C@@H]1O[C@H]1C[C@H]1CO[C@@H](Cc2ncc(-c3ccccc3)o2)[C@H](O)[C@@H]1O)[C@H](C)O
- MIC [1]: >64 ug m1 l-1
- inhibition [4]: 0%

SMILES: CCOC(=O)/C=C(\C)C[C@@H]1OC[C@H](C[C@@H]2O[C@H]2[C@@H](C)[C@H](C)O)[C@@H](O)[C@H]1O
- MIC [1]: 0.5 ug m1 l-1
- IC50 [3]: 2.95 nM

SMILES: C[C@H]([C@@H]1O[C@H]1C[C@H]1CO[C@@H](Cc2cnc(-c3ccccc3)o2)[C@H](O)[C@@H]1O)[C@H](C)O
- MIC [1]: 2 ug m1 l-1
- IC50 [3]: 4.71 nM

SMILES: C/C(=C\C(=O)OCCCCCCCCC(=O)O)C[C@@H]1OC[C@H](C[C@@H]2O[C@H]2[C@@H](C)[C@H](C)O)[C@@H](O)[C@H]1O [MUPIROCIN]
- MIC [1]: 0.13 ug m1 l-1
- IC50 [3]: 1.7 nM

SMILES: C[C@H]([C@@H]1O[C@H]1C[C@H]1CO[C@@H](Cn2nnc(-c3ccccc3)n2)[C@H](O)[C@@H]1O)[C@H](C)O
- MIC [1]: 8 ug m1 l-1
- IC50 [3]: 8.9 nM

SMILES: C[C@H]([C@@H]1O[C@H]1C[C@H]1CO[C@@H](Cc2nc(-c3ccccc3)no2)[C@H](O)[C@@H]1O)[C@H](C)O
- MIC [1]: 4 ug m1 l-1
- IC50 [3]: 1.73 nM

SMILES: C[C@H]([C@@H]1O[C@H]1C[C@H]1CO[C@@H](Cc2cc(-c3ccccc3)on2)[C@H](O)[C@@H]1O)[C@H](C)O
- MIC [1]: >64 ug m1 l-1
- inhibition [4]: 17%

SMILES: C[C@H]([C@@H]1O[C@H]1C[C@H]1CO[C@@H](Cc2cc(-c3ccccc3)no2)[C@H](O)[C@@H]1O)[C@H](C)O
- MIC [1]: 4 ug m1 l-1
- IC50 [3]: 13.1 nM

Source: ChEMBL document CHEMBL1130111, “The chemistry of pseudomonic acid. 18. Heterocyclic replacement of the alpha,beta-unsaturated ester: synthesis, molecular modeling, and antibacterial activity” (J Med Chem, 1997)
